Molecules are shown by their SMILES. Where only a bound is given, the exact number is not on record here.

In one test the target is T1, Pendrin (Mus musculus, UniProt Q9R155).
T1 sequence (Q9R155 whole entry): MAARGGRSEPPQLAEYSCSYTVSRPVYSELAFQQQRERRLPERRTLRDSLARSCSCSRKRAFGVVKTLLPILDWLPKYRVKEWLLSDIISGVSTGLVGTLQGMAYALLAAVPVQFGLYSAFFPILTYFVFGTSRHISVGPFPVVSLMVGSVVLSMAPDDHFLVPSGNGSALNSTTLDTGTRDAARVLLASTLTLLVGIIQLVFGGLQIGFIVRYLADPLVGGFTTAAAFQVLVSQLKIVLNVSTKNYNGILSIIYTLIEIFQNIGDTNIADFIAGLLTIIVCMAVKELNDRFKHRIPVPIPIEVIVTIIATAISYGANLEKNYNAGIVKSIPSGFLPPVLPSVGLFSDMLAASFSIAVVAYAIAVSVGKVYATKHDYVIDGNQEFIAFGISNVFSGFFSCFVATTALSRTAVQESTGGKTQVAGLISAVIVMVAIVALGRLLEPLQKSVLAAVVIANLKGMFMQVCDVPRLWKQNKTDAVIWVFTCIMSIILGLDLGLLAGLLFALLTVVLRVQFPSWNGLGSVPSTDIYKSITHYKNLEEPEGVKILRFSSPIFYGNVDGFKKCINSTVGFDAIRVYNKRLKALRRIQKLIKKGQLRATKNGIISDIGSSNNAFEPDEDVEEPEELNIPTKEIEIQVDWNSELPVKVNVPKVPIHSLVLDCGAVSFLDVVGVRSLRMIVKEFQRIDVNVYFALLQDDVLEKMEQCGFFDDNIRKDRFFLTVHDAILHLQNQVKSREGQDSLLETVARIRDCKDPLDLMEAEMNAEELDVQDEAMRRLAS
Put plainly: Inhibition of mouse PDS stably expressed in FRT cells coexpressing EYFP-H148Q/I152L/F46L assessed as reduction in I-/Cl- exchange incubated for 10 mins by fluorescence based assay. The format is cell-based. In short, it runs like this:
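Fischer rat thyroid cells stably co-expressing murine pendrin and the halide-sensing YFP variant were used for Cl–/I– exchange. An I–-containing solution was added to the cells, and exchange was followed as the rate of fluorescence decrease. Inhibition was read as a slower decline in fluorescence.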
For `Cn1nc(COc2cc(F)c(F)c(F)c2)c2c1CCN(C(=O)Nc1ccc(Cl)cc1)C2`, the IC50 (usually the concentration that inhibits the measured activity by half) is 3.3 µM.

Turning to `Cn1nc(COc2cc(F)cc(F)c2)c2c1CCN(S(=O)(=O)c1ccc(C(F)(F)F)cc1)C2`, the IC50 is over 10 µM.

In the case of `Cn1nc(COc2cc(F)cc(F)c2)c2c1CCN(S(C)(=O)=O)C2`, the IC50 was over 10 µM. Still for that read-out and setting: next, `CCN(CC)S(=O)(=O)N1CCc2c(c(COc3cc(F)cc(F)c3)nn2C)C1`: over 10 µM. Regarding `CCOC(=O)c1nn(C)c2c1CN(C(=O)Nc1ccc(Cl)cc1)CC2`, the IC50 is over 10 µM. As for `Cn1nc(COc2ccc(F)c(F)c2)c2c1CCN(C(=O)Nc1ccc(Cl)cc1)C2`, the IC50 was determined as 4.6 µM.

Take `Cn1nc(COc2cc(F)cc(F)c2)c2c1CCN(C(=O)Nc1ccc(Cl)cc1)C2`: the IC50 was determined as 3.1 µM. On the same count and under the same terms, next, `Cn1nc(COc2cc(F)cc(F)c2)c2c1CCN(S(=O)(=O)c1ccc(Cl)cc1)C2`: over 10 µM; `Cn1nc(COc2cc(F)cc(F)c2)c2c1CCN(C(=S)Nc1ccc(Cl)cc1)C2`: over 10 µM; `Cn1nc(COc2cc(F)cc(F)c2)c2c1CCN(C(=O)Nc1ccc(Br)cc1)C2`: 3.3 µM. For the molecule `Cn1nc(COc2cc(F)cc(F)c2)c2c1CCN(C(=S)NC1CCCCC1)C2`, the IC50 was over 10 µM. Still for that read-out and setting: next, `Cn1nc(COc2cc(F)cc(F)c2)c2c1CCN(C(=O)NC(=O)c1ccccc1)C2`: over 10 µM. As to `CC(C)NC(=O)N1CCc2c(c(COc3cc(F)cc(F)c3)nn2C)C1`, the IC50 is over 10 µM. Still for that read-out and setting: the same measure for `CN(C)c1ccc(NC(=S)N2CCc3c(c(COc4cc(F)cc(F)c4)nn3C)C2)cc1`: over 10 µM; for `Cn1nc(COc2cc(F)cc(F)c2)c2c1CCN(C(=O)NC1CCCCC1)C2`: over 10 µM. The same measure, in the same setting: next, `Cn1nc(C(=O)O)c2c1CCN(C(=O)Nc1ccc(Cl)cc1)C2`: over 10 µM.

In another test the target is T2, Pendrin (Homo sapiens, UniProt O43511).
T2 sequence (O43511 whole entry): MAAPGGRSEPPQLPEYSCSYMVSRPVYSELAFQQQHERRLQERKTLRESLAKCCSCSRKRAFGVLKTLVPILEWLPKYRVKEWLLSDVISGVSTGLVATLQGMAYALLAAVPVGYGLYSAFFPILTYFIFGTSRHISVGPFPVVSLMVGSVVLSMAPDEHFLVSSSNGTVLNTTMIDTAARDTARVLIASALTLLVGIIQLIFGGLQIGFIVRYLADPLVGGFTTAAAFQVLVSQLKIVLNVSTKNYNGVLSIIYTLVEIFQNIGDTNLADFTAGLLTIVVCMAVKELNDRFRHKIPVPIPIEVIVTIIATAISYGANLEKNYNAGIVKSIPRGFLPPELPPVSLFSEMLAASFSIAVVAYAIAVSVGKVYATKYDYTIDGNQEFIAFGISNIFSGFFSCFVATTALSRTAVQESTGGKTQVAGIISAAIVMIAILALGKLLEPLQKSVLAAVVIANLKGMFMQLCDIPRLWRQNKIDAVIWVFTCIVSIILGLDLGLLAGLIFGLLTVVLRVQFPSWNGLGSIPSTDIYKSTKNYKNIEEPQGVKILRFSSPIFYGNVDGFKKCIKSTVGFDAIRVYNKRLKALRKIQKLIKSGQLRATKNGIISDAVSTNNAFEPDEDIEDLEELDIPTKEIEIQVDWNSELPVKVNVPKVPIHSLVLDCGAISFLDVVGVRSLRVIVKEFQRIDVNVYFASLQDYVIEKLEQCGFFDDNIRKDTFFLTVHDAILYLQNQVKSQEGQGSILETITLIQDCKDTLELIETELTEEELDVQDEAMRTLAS
Put plainly: Inhibition of human PDS stably expressed in FRT cells coexpressing EYFP-H148Q/I152L/F46L assessed as reduction in I-/Cl- exchange incubated for 10 mins by fluorescence based assay. The format is cell-based.
As for `Cn1nc(COc2cccc(F)c2)c2c1CCN(C(=O)Nc1ccc(Cl)cc1)C2`, the IC50 turned out to be 7 µM.

(Values after ChEMBL document CHEMBL4346737, “Synthesis and evaluation of tetrahydropyrazolopyridine inhibitors of anion exchange protein SLC26A4 (pendrin)” (Bioorg Med Chem Lett, 2019).)
